Vif imaging = inhibitors of HIV Vif | HEK293T cells, Vif self-association by quenched fluorescence, imaging, 24 h | inhibition, % at 7.49 µM | actives 0.35% (n = 340,000) | AID 602346; in the data active = inhibition above about 50%, passing the limit was not always enough; inconclusive = no clear call, values can overlap the other calls; inactive = below about 31%
H9c2 TAG inh = inhibitors of triacylglycerol accumulation; H9c2 cells, Nile Red lipid (TAG) fluorescence; cells loaded with 200 µM oleic acid; inhibition, % at 12.5 µM; actives 0.66% (n = 230,000);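 active = pattern-corrected inhibition of lipid staining of at least 50% with the nuclear-stain viability signal not falling by more than 50%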;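 note: 0% = DMSO wells and 100% = triacsin C control wells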
SR-BI DiI inh = mouse SR-BI HDL lipid transfer inhibition. Q61009. ldlA[mSR-BI] CHO cells, DiI-HDL uptake fluorescence, 3 h. inhibition, % at 12.5 µM. actives 0.96% (n = 320,000). AID 488896;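 active = mean replicate inhibition of at least 70% and a set share of replicates each scoring 70 or more; inconclusive = meets just one of the two criteria; inactive = fails both criteria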;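 note: 0% = median of neutral control wells and 100% = median of positive control wells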
Target sequence (Q61009 whole entry, looked up): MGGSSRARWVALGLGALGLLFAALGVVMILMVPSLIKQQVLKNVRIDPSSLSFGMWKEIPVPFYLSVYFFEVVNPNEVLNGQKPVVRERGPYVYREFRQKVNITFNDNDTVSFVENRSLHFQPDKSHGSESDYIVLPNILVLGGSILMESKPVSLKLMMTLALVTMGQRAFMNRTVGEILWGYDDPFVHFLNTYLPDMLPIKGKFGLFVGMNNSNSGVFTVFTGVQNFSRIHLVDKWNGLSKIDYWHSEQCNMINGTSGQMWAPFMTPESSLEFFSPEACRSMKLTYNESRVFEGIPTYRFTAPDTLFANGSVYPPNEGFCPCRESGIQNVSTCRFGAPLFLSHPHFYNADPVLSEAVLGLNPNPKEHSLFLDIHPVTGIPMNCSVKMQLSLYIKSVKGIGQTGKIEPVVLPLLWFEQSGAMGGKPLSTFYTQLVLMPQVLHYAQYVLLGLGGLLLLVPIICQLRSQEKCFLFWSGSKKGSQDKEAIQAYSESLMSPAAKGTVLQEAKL
SR-BI DiI-HDL act = SR-BI HDL lipid transfer activation. CHO ldlA[mSR-BI] cells, DiI-HDL uptake fluorescence, 3 h; 100 = double the neutral-control signal. activation, % at 12.5 µM. actives 0.096% (n = 320,000). AID 504775;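 active = mean replicate activation of at least 60% and every replicate at or above 60%; inconclusive = mean or all-replicate condition met, but not both; inactive = mean below 60% and not all replicates reaching 60%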;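 note: 0% = median plate neutral-control signal and 100% = twice that signal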
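Material – SR-BI-overexpressing, LDLR-lacking CHO cells · Medium – BSA-supplemented, HEPES-buffered Ham's F12, pH 7.4 · Doses – single concentration · Times – compound with DiI-HDL co-incubation, 3 h at 37 °C · Measured by – bottom-read fluorescence, 550/595 nm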
SMARCA2 activ = SMARCA2 function activation, primary screen. MG213 cells, MMTV-luciferase reporter, dexamethasone, overnight. actives 1% (n = 370,000). activation, % at 9.1 µM; in the data active = activation above about 7.8%;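 note: 0% = vehicle wells and 100% = reference activator wells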
DiI quencher = DiI fluorescence quenching in cell-free counter-screen; shares compounds with SR-BI DiI inh; cell-free DiI-HDL fluorescence quenching, 30 min; AC50, µM (top dose mostly 35 µM), inactives show top-dose activity change, negative = quenching; actives 20% (n = 470);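 active = quenching, a falling signal, with AC50 below a set limit tied to the top valid dose, actives reach about 32 µM in these data; inconclusive = no clear call, values can overlap the other calls; inactive = rising signal, and the rest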
* hit, by the source's call; ? = inconclusive; . = no result shown; ! = a repeat was not active. Compounds with a hit are over-represented: about 2.5% of the library has one in this group of screens.

SMILES	Vif imaging	H9c2 TAG inh	SR-BI DiI inh	SR-BI DiI-HDL act	SMARCA2 activ	DiI quencher
CCCCNc1cccc2c1S(=O)(=O)N[C@H](Cc1ccccc1)CO2	.	.	.	.	2	.
CCNC(=O)N1CCN(c2ccc(N3CCN(C(=O)NCC)[C@@H](C)C3)c(C)c2)[C@@H](C)C1	.	.	.	.	-3	.
COc1cc(OC)c2c(-c3ccccc3)cc(=O)oc2c1C(CCN1CCCC1)c1ccc2c(c1)OCO2 (stereo not given)	-6	40	-4	4	2	.
O=C(COC(=O)c1cc([N+](=O)[O-])ccc1N1CCOCC1)Nc1ccc(Cl)cc1	-3	-25	40	-40	0	.
CC(=O)c1c(C)[nH]c(C(=O)OCc2nc3ccsc3c(=O)[nH]2)c1C	-15	10	71*	-71	2	-6%
NCc1ccc(OCCCN2CCC(C(O)(C3=CCCC3)c3ccccc3)CC2)cc1 (stereo not given)	.	.	.	.	8	.
Cc1cccc(C)c1-n1nnnc1SCSc1nnnn1-c1c(C)cccc1C	-4	.	-1	1	-3	.
O=C(c1ccc(-n2nc(C(F)(F)F)c3c2CCCC3)cc1)N1CCOCC1	.	9	79*	-79	-2	-1%
O=C(NNc1c(F)c(F)cc(F)c1F)C1CCN(S(=O)(=O)c2ccccc2F)CC1	-10	-43	79*	-79	-3	-1%
COCC(=O)N1C[C@H]2CON(C)[C@H]2C[C@H]1c1cccc(-c2cc(Cl)cc(Cl)c2)c1	.	.	.	.	-1	.
CCC(C)c1ccccc1N1CC(C(=O)N2CCN(S(=O)(=O)c3ccccc3Br)CC2)CC1=O (stereo not given)	-6	3	78*	-78	-2	-1%
COc1ccccc1NS(=O)(=O)c1cccc(C(=O)N/N=C/c2c(C)nn(-c3ccccc3)c2N2CCCC2)c1	2	.	?	-71	-2	.
C[C@@H](CO)NC(=O)[C@H]1O[C@@H](n2cnc3c(N)ncnc32)[C@H](O)[C@@H]1O	0	.	.	.	.	.
CCC(C)n1ncn(-c2ccc(N3CCN(c4ccc(OCC5COC(Cn6cncn6)(c6ccc(Cl)cc6Cl)O5)cc4)CC3)cc2)c1=O (stereo not given)	-15	36	83*!	-83	-5	-11%
O=C(N[C@H](C(=O)N1CCC[C@H]1C(=O)NC1CCCC1)C1CCCCC1)C1CCCC1	.	.	.	.	0	.
CCOC(=O)C1CCN(S(=O)(=O)c2cc(C(=O)OC)n(C)c2)CC1	-6	-5	-26	26	-4	.
COc1cc(/C=N/NC(=O)c2cccnc2)ccc1OC(=O)c1ccc2c(c1)OCO2	.	-3	0	0	-3	.
Cc1cc(C)cc(NC(=O)c2ccc3c(c2)CCN3S(C)(=O)=O)c1	-6	.	77*	-77	1	3%
O=C(CN1CCN(c2ncc(C(F)(F)F)cc2Cl)CC1)NCCNc1ncc(C(F)(F)F)cc1Cl	-1	21	75*	-75	0	-1%
COCc1cc(N2CCN(C(=O)OC(C)(C)C)C[C@H]2C)ccc1N1CC[C@@H](O)C1	.	.	.	.	-3	.
CCc1nc(N2CCN(C(=S)NCCCOC)CC2)c2c3c(sc2n1)CCCC3	-3	.	88*	-88	-5	0%
COC(=O)C1CN(CC(C)C)CCS(=O)(=O)N1Cc1ccc(OC)cc1 (stereo not given)	.	.	.	.	-2	.
O=C(Nc1cccc(Cl)c1)c1ccc(NCC2CCCO2)c([N+](=O)[O-])c1 (stereo not given)	-6	.	59	-59	-2	.
COC(=O)[C@]12C[C@H](CC(=O)NCCCCc3ccccc3)C(=O)N(Cc3ccc(Cl)cc3Cl)C1=C[C@H](C(C)C)O[C@@H]2C1CC1	.	.	.	.	-3	.
CCC(C)C1/C=C\CC(NC(=O)OCC2c3ccccc3-c3ccccc32)CC(=O)N1Cc1ccccc1 (stereo not given)	0	20	75*	-75	.	-2%
SMILES	Vif imaging	H9c2 TAG inh	SR-BI DiI inh	SR-BI DiI-HDL act	SMARCA2 activ	DiI quencher
CCOC(=O)c1[nH]c2ccc(OC)cc2c1NC(=S)N1CCN(c2ccc(F)cc2)CC1	0	.	25	-25	0	.
Cc1ccc(OCc2cc(C(=O)N3CCCC(O)C3)no2)cn1 (stereo not given)	-2	.	-3	3	-2	0%
C/C(=N/NS(=O)(=O)c1ccc(CC(C)C)cc1)c1ccncc1	-4	-17	-19	19	-4	.
O=C(Cc1cccs1)NCCSc1c(-c2ccc(Cl)cc2)[nH]c2ccccc12	2	19	?	-70	-5	-17%
COC(=O)c1cc2c(c3c4cc(OC)ccc4n(S(=O)(=O)c4ccc(OC)cc4)c13)C(=O)N(Cc1ccccc1)C2	.	.	.	.	-1	.
CCOC(=O)C1=CN(c2cccc(F)c2)C=C(C(=O)OCC)C1c1cc(OC)c(O)c([N+](=O)[O-])c1	.	.	-2	2	0	7.7µM*
CC[C@H](NC(=O)[C@H]1O[C@@H](n2cnc3c(=O)[nH]c(N)nc32)[C@H](O)[C@@H]1O)c1ccccc1	.	.	.	.	1	.
C=CCN(CC=C)C(=O)COn1nnc2ccc(S(=O)(=O)N3CCOCC3)cc21	0	-10	17	-17	0	-4%
COc1ccc(OC)c(NC(=O)c2ccccc2N(Cc2ccccc2)C(=O)C(C)Cl)c1 (stereo not given)	.	.	.	.	-1	.
COCCN(C(=O)COC(=O)c1ccccc1Nc1ccccc1)c1c(N)n(Cc2ccccc2)c(=O)[nH]c1=O	1	34	74*	-74	-2	4%
O=C(Nc1ccc(-c2nc3ccccc3o2)cc1)c1cc(-n2cnnc2)ccc1Cl	-4	.	?	-73	-1	8%
O=C(c1cccc(Cl)c1)N1CCC2CC1c1cc(-c3ccccc3)ccc12 (stereo not given)	.	-13	13	-13	3	-5%
CCCCCOC(=O)c1[nH]c2c(c1C)C(=O)CC(c1ccco1)C2 (stereo not given)	30	41	80*	-80	.	-5%
COC(=O)[C@H](C(C)C)N(CCCc1cn(Cc2ccc(C)cc2)nn1)S(=O)(=O)c1ccc(F)cc1Br	.	.	.	.	-2	.
Cc1cccc(NC(=O)c2nc[nH]c2C(=O)NCc2ccccc2)c1	-1	-26	2	-2	0	.
Cc1noc(C)c1COc1ccc(C(=O)Nc2ccccc2)cc1	4	-8	68	-68	-2	.
CC(C)C(=O)N1CCc2cc(-c3csc(N)n3)ccc21	0	.	79*	-79	-2	-15%
CCOC(=O)c1[nH]c2c(c1C)C(=O)CC(c1ccc(F)cc1)C2 (stereo not given)	27	33	?	-72	-2	-3%
COc1ccc(-c2nnc(SCC(=O)Nc3ncc(C(F)(F)F)cc3Cl)n2CC(C)C)cc1	-2	.	25	-25	-2	-6%
Cc1cc(N2CCN(C(=O)c3ccco3)CC2)n2ncc(-c3ccccc3)c2n1	-10	12	78*	-78	3	-9%
O=C(C[C@@H]1C/C=C\C[C@H](NC(=O)OCC2c3ccccc3-c3ccccc32)C(=O)O[C@H](c2ccccc2)CNC1=O)NCCO	4	-37	36	-36	-1	-10%

Bioassay records (PubChem)
